ChEMBL document CHEMBL1221230, “Inhibition of eukaryotic translation elongation by cycloheximide and lactimidomycin” (Nat Chem Biol, 2010)
Calls of active or inactive are those of the source. The calls are words filed in the database; no cut-off is given here.

Key:
MCF7 = assay: Anticancer activity against human MCF7 cells after 24 hrs by [3H]thymidine incorporation assay; format: functional, cell-based
[1] = Effect on polyribosome profiling assessed as accumulation of 80S ribosomes after 15 mins by scintillation spectroscopy; format: functional
Outline: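 Capped [³²P]-labelled rabbit β-globin RNA incubated in rabbit reticulocyte lysate with compound for 15 min, then centrifuged through 10–35% sucrose gradient.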

[2] = molecular target: Elongation factor 2 (Homo sapiens) (UniProt P13639); assay: Inhibition of eEF2-mediated tRNA translocation assessed as inhibition of polyphenylalanine synthesis at 200 uM after 10 mins by scintillation counting
[3] = Inhibition of elF4A-mediated renilla luciferase translational activity at 0.02 to 5 uM in presence of EMCV IRES element
Saccharomyces cerevisiae [4] = assay: Antimicrobial activity against Saccharomyces cerevisiae J47alpha; format: functional, organism-based
Outline: (§1)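 Four isogenic S. cerevisiae strain pairs, each differing only by presence or absence of cyh2, exposed to varying compound concentrations; growth read by optical density; IC50 derived per strain, resistance as ratio between paired strains.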

Saccharomyces cerevisiae [5] = assay: Antimicrobial activity against Saccharomyces cerevisiae BY686 expressing ribosomal protein cyh2 and harboring mutation in rpl28; format: functional, organism-based; outline: as §1
HeLa = assay: Inhibition of transcriptional activity in human HeLa cells assessed as [3H]uridine utilization after 2 hrs by scintillation counting; format: functional, cell-based
Outline: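 HeLa cells incubated 2 h with varying compound concentrations plus [³⁵S]cysteine/methionine (translation) or [³H]uridine (transcription). Protein synthesis: scintillation counting of TCA-precipitated protein on PVDF membrane. Transcription: scintillation counting of nucleic acids bound to GF/C glass fibre filter.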

Jurkat = assay: Antiproliferative activity against human Jurkat cells assessed as incorporation of [3H]thymidine in nuclear DNA at 2.5 uM after 24 hrs by scintillation counting; format: functional, cell-based
Outline: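 Each of three tumour cell lines incubated with compound at 2.5 μM for 24 h, then [³H]thymidine added to monitor DNA synthesis; initial proliferation screen.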

[6] = Effect on peptidyl transfer assessed as [35S]methionyl-puromycin formation by TLC
[7] = Inhibition of [32P]deacetylated phe-tRNA binding to 60S ribosome E-site by footprinting assay
Saccharomyces cerevisiae [8] = assay: Antimicrobial activity against Saccharomyces cerevisiae JB503; format: functional, organism-based; outline: as §1
[9] = Inhibition of elF4A-mediated renilla luciferase translational activity at 0.02 to 5 uM in presence of CrPV IRES element
HCC1395 = assay: Anticancer activity against human HCC1395 cells after 24 hrs by [3H]thymidine incorporation assay; format: functional, cell-based
Saccharomyces cerevisiae [10] = assay: Antimicrobial activity against Saccharomyces cerevisiae BY740 expressing ribosomal protein cyh2 and harboring mutation in rpl28; format: functional, organism-based; outline: as §1

With C/C(=C\[C@H](C)C(=O)C[C@H](O)CC1CC(=O)NC(=O)C1)[C@@H]1OC(=O)/C=C/CC/C=C/C=C\[C@@H]1C [LACTIMIDOMYCIN] the Activity (MCF7) was “Active”, the Activity [1] was “Active” and the inhibition [2] was “Active”. The inhibition [3] was “Active”, the IC50 (Saccharomyces cerevisiae [4]) was 4.6 nM and the IC50 (Saccharomyces cerevisiae [5]) was 596 nM. For the same compound, the IC50 (HeLa) was over 10000 nM, the Activity (Jurkat) was “inactive” and the Activity [6] was “inactive”. The inhibition [7] was “Active”, the IC50 (Saccharomyces cerevisiae [8]) was 58 nM and the inhibition [9] was “Active”. For the same compound, the Activity (HCC1395) was “Active” and the IC50 (Saccharomyces cerevisiae [10]) was 1210 nM.
